Experimental data: ChEMBL document CHEMBL3271956, “Oxindole-3-spiropyrrolidines and -piperidines. Synthesis and local anesthetic activity” (J Med Chem, 1976)
Activity calls are given as the source filed them. The rule behind the calls is not given here.

How the values were obtained:
[1] = Toxicity in iv dosed mouse; format: organism-based; settings: in vivo
[2] = test system: Rattus norvegicus; assay: Local anesthetic activity in rat assessed as onset time at 2% administered as base by sciatic nerve block method; format: functional
Procedure, shortened: (§1)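 Rat sciatic nerve block. Solutions are dosed with concentration expressed as base, and the pH of each solution is recorded. Groups are typically 10 rats. Onset is given in min. Frequency is the number of rats blocked out of those tested. Duration is in min, as mean ± SD.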

[3] = test system: Rattus norvegicus; assay: Local anesthetic activity in rat assessed as onset time at 1% administered as base by sciatic nerve block method; format: functional; procedure, shortened: as §1
[4] = test system: Rattus norvegicus; assay: Local anesthetic activity in rat assessed as duration of action at 2% administered as base by sciatic nerve block method; format: functional; procedure, shortened: as §1
[5] = test system: Rattus norvegicus; assay: Local anesthetic activity in rat assessed as duration of action at 1% administered as base by sciatic nerve block method; format: functional; procedure, shortened: as §1
[6] = test system: Rattus norvegicus; assay: Local anesthetic activity in rat assessed as frequency at 2% administered as base by sciatic nerve block method; format: functional, organism-based; procedure, shortened: as §1
[7] = test system: Rattus norvegicus; assay: Local anesthetic activity in rat assessed as frequency at 1% administered as base by sciatic nerve block method; format: functional, organism-based; procedure, shortened: as §1
[8] = test system: Rattus norvegicus; assay: Toxicity in rat at 2% administered as base after 30 mins; format: organism-based; settings: in vivo, 0.5 h
[9] = test system: Rattus norvegicus; assay: Toxicity in rat at 2% administered as base after 40 mins; format: organism-based; settings: in vivo
[10] = test system: Rattus norvegicus; assay: Toxicity in rat at 2% administered as base after 25 mins; format: organism-based; settings: in vivo

CCN1CCC2(C1)C(=O)Nc1c(C)cccc12 (configuration not stated) [listing 1 of 2 here]
LD50 [1]: 23 mg/kg

CCCN1CCC2(C1)C(=O)Nc1ccccc12 (configuration not stated) [listing 1 of 2 here]
LD50 [1]: 25 mg/kg

CCCN1CCC2(C1)C(=O)Nc1ccccc12.Cl (configuration not stated)
Time [2]: 2 min
Time [3]: 3 min
Time [4]: 78 min
Time [5]: 66 min

CN1CCCCC12C(=O)Nc1ccccc12 (configuration not stated)
Time [2]: 3 min
Activity [6]: Active
Time [3]: 5 min
Time [4]: 97 min
LD50 [1]: 97 mg/kg
Activity [7]: Active
Time [5]: 81 min

CCCN1CCCC2(C1)C(=O)Nc1ccccc12 (configuration not stated) [listing 1 of 2 here]
Activity [6]: Active
Activity [7]: Active

CCN1CCC2(C1)C(=O)Nc1c(C)cccc12 (configuration not stated) [listing 2 of 2 here]
Activity [6]: Active
Activity [7]: Active

CCCN1CCC2(C1)C(=O)Nc1ccccc12 (configuration not stated) [listing 2 of 2 here]
Activity [6]: Active
Activity [7]: Active

CN1CCC2(C1)C(=O)Nc1ccccc12 (configuration not stated)
Time [2]: 6 min
Activity [6]: Active
Time [3]: 11 min
Time [4]: 83 min
Activity [7]: Active
Time [5]: 56 min

CCN1CCC2(CC1)C(=O)Nc1ccccc12
Time [2]: 5 min
Activity [6]: Active
Time [3]: 6 min
Time [4]: 120 min
LD50 [1]: 53 mg/kg
Activity [7]: Active
Time [5]: 86 min

CCN1CCC2(C1)C(=O)Nc1ccccc12 (configuration not stated)
Time [2]: 3 min
Activity [6]: Active
Time [3]: 4 min
Time [4]: 85 min
LD50 [1]: 38 mg/kg
Activity [7]: Active
Time [5]: 67 min

CCN1CCC2(C1)C(=O)Nc1c(C)cccc12.Cl (configuration not stated)
Time [2]: 2 min
Activity [8]: Toxic
Time [3]: 3 min
Time [5]: 93 min

CCN(CC)CC(=O)Nc1c(C)cccc1C [LIDOCAINE]
Time [2]: 1 min
Activity [6]: Active
Time [4]: 141 min
Activity [7]: Active

CCN1CCCC12C(=O)Nc1ccccc12 (configuration not stated)
Time [2]: 5 min
Activity [6]: Active
Time [3]: 6 min
Time [4]: 107 min
LD50 [1]: 119 mg/kg
Activity [7]: Active
Time [5]: 83 min

CCCN1CCCC2(C1)C(=O)Nc1ccccc12.O=S(=O)(O)O (configuration not stated)
Time [2]: 4 min
Time [3]: 6 min
Time [4]: 95 min
Time [5]: 75 min

CCCN1CCCC2(C1)C(=O)Nc1ccccc12 (configuration not stated) [listing 2 of 2 here]
LD50 [1]: 41 mg/kg

CCN1CCC2(CC1)C(=O)Nc1c(C)cccc12
Activity [9]: Toxic
Activity [10]: Toxic
Time [2]: 3 min
Activity [6]: Active
Time [3]: 3 min
LD50 [1]: 21 mg/kg
Activity [7]: Active
Time [5]: 108 min
